Measurements published in ChEMBL document CHEMBL1145287, “Docking and 3-D QSAR studies on indolyl aryl sulfones. Binding mode exploration at the HIV-1 reverse transcriptase non-nucleoside binding site and design of highly active N-(2-hydroxyethyl)carboxamide and N-(2-hydroxyethyl)carbohydrazide derivatives” (J Med Chem, 2005).

What was measured:
Details in all cases: Homo sapiens
MT4 [1] = test: Protection of infected MT-4 cells from wtIIIB-HIV-1-induced cytopathogenicity; format: functional, cell-based
Summary of the method: (§1)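 MT-4 cells (1 × 10⁴/well, RPMI 1640 with 10% FCS, 37 °C, 5% CO₂) were infected with HIV-1 IIIB (H9/IIIB supernatant) at an inoculum causing complete cytopathicity by day 4, across graded compound concentrations. Viability was read by MTT, with cytotoxicity run in parallel on mock-infected cells. Concentration giving 50% protection reported as the mean of three experiments.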

MT4 [2] = test: Concentration required to achieve 50% protection of infected MT-4 cells from Y181C-HIV-1 strain; format: functional, cell-based
Summary of the method: (§2)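 MT-4 cells (1 × 10⁴/well, RPMI 1640 + 10% FCS) exposed to serial compound dilutions (200 mM DMSO stock diluted in medium), infected with enough virus to give full cytopathicity by day 4; wt IIIB from H9/IIIB supernatant, Y181C and K103N–Y181C from NNRTI-selected passages.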

C8166 [3] = test: Concentration required to reduce the amount of p24 by 90% in wtIIIB-HIV-1-infected C8166 cells; format: functional
Summary of the method: (§3)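 Acute infection of C8166 cells (1 × 10⁴/well, RPMI 1640 with 10% FCS, 37 °C, 5% CO₂) by HIV-1 IIIB from persistently infected H9/IIIB supernatant, with a virus inoculum sized to cause complete cytopathicity at day 4, in the presence of serially diluted compound (DMSO stock diluted in medium). p24 antigen was measured by immunoenzymatic kit. Concentration giving 90% reduction of p24 reported.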

C8166 [4] = test: Compound concentration required to reduce the amount of p24 by 90% in wtIIIBinfected C8166 cells; format: functional; summary of the method: as §3
C8166 [5] = test: Concentration required to reduce the amount of p24 by 90% in C8166 cells infected with an efavirenz-resistant strain EFVR; format: functional
Summary of the method: (§4)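 C8166 cells (1 × 10⁴/well) with serial compound dilutions (200 mM DMSO stock diluted in medium), infected with K103R/V179D/P225H virus selected from IIIB by passage in C8166 cells with efavirenz up to 2 μM (stock 3.0 × 10⁵ CCID₅₀/mL); 37 °C incubation; p24 measured by immunoenzymatic kit; value = concentration giving 90% p24 reduction.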

C8166 [6] = test: Compound concentration required to reduce the amount of p24 by 90% in C8166 cells infected with an efavirenz-resistant strain EFVR carrying mutations K103R, V179D, and P225H; format: functional; summary of the method: as §4
MT4 [7] = test: Concentration required to achieve 50% protection of infected MT-4 cells from K103N-Y181C; format: functional, cell-based; summary of the method: as §2
MT4 [8] = test: Compound concentration required to achieve 50% protection of infected MT-4 cells from Y181C strain was determined by the MTT method; format: functional, cell-based; summary of the method: as §2
MT4 [9] = test: Compound concentration required to achieve 50% protection of infected MT-4 cells from K103N-Y181C strain was determined by the MTT method; format: functional, cell-based; summary of the method: as §2
MT4 [10] = test: (§5) Concentration required for 50% protection of infected MT-4 cells from wtIIIB-HIV-1-induced cytopathogenicity was determined by the MTT method; format: functional, cell-based; summary of the method: as §1
MT4 [11] = test: as §5; format: functional, cell-based; summary of the method: as §2; remark: listed apart in the source

`Cc1ccc(Sc2c(C(N)=O)[nH]c3ccc(Cl)cc23)cc1` was tested. Which EC50 (MT4 [1]) did it give?
The EC50 was greater than 450 nM.

For `Cc1cc(C)cc(S(=O)(=O)c2c(C(=O)NN)[nH]c3ccc(Cl)cc23)c1`, which EC50 (MT4 [1]) is on record?
The EC50 was 130 nM.

With `Cc1cc(C)cc(S(=O)(=O)c2c(C(N)=O)[nH]c3ccc(Br)cc23)c1` as the compound, how does the EC50 (MT4 [1]) read?
Its EC50 is 2 nM.

For `CC(C)c1ccc(S(=O)(=O)c2c(C(N)=O)[nH]c3ccc(Cl)cc23)cc1`, which EC50 (MT4 [1]) is on record?
Its EC50 is 80 nM.

Which EC50 (MT4 [1]) does the source give for `CC(C)(C)c1ccc(S(=O)(=O)c2c(C(N)=O)[nH]c3ccc(Cl)cc23)cc1` here?
Its EC50 is 130 nM.

`CCOC(=O)C(=O)c1cc2cc(Cl)ccc2n1S(=O)(=O)c1cc(Cl)ccc1[N+](=O)[O-]` was tested. Which EC50 (MT4 [1]) did it give?
Its EC50 is greater than 31000 nM.

For `CC(C)OC(=O)c1c(C=O)n(S(=O)(=O)c2ccccc2)c2ccc(Cl)cc12`, which EC50 (MT4 [1]) is on record?
The EC50 was greater than 200000 nM.

What does the source list for `Cc1ccnc2c1NC(=O)c1cccnc1N2C1CC1` [NEVIRAPINE]?
EC50 (MT4 [2]): > 30000 nM; EC90 (C8166 [3]): 120 nM; EC90 (C8166 [4]): 120 nM; EC90 (C8166 [5]): > 30000 nM; EC90 (C8166 [6]): > 30000 nM; EC50 (MT4 [7]): > 30000 nM; EC50 (MT4 [8]): > 30000 nM; EC50 (MT4 [9]): > 30000 nM

`O=Cc1cc2cc(Cl)ccc2n1S(=O)(=O)c1ccccc1` was tested. Which EC50 (MT4 [1]) did it give?
The EC50 was greater than 75000 nM.

For `Cc1ccc(S(=O)(=O)c2c(C(=O)NCCO)[nH]c3ccc(Cl)cc23)c(C)c1`, which EC50 (MT4 [10]) is on record?
Its EC50 is 10 nM.

For `NNC(=O)c1[nH]c2ccccc2c1S(=O)(=O)c1ccccc1`, which EC50 (MT4 [1]) is on record?
The EC50 was 530 nM.

Which EC50 (MT4 [1]) does the source give for `CCOC(=O)C(=O)c1cc2cc(Cl)ccc2n1S(=O)(=O)c1ccc(C)cc1` here?
The EC50 was greater than 200000 nM.

For `O=[N+]([O-])c1ccc(Cl)c(S(=O)(=O)n2ccc3ccccc32)c1`, which EC50 (MT4 [10]) is on record?
Its EC50 is 6030 nM.

For `NNC(=O)c1[nH]c2ccc(Cl)cc2c1S(=O)(=O)c1cc(Cl)ccc1N`, which EC50 (MT4 [1]) is on record?
Its EC50 is 300 nM.

With `Cc1cc(C)cc(S(=O)(=O)c2c(C(=O)NCCO)[nH]c3ccc(Cl)cc23)c1` as the compound, how does the EC50 (MT4 [11]) read?
The EC50 was 1 nM.

And the EC50 (MT4 [2])?
Its EC50 is 10 nM.

What about the EC90 (C8166 [3]) of the same compound?
Its EC90 is 5 nM.

And the EC90 (C8166 [4])?
Its EC90 is 5 nM.

And the EC90 (C8166 [5])?
Its EC90 is 100 nM.

What about the EC90 (C8166 [6]) of the same compound?
The EC90 was 100 nM.

And the EC50 (MT4 [1])?
The EC50 was 1 nM.

What about the EC50 (MT4 [7]) of the same compound?
The EC50 was 500 nM.

What about the EC50 (MT4 [8]) of the same compound?
The EC50 was 10 nM.

What about the EC50 (MT4 [10]) of the same compound?
The EC50 was 1 nM.

What about the EC50 (MT4 [9]) of the same compound?
The EC50 was 500 nM.

For `Nc1cc(Cl)ccc1S(=O)(=O)n1ccc2ccccc21`, which EC50 (MT4 [10]) is on record?
The EC50 was 74100 nM.

For `Cc1cc(C)cc(Sc2c(C(N)=O)[nH]c3ccc(Cl)cc23)c1`, which EC50 (MT4 [1]) is on record?
The EC50 was 6 nM.

`CCOC(=O)c1c(C=O)n(S(=O)(=O)c2ccccc2)c2ccccc12` was tested. Which EC50 (MT4 [1]) did it give?
The EC50 was greater than 32000 nM.

How did the EC50 (MT4 [1]) turn out when `NC(=O)c1[nH]c2ccc(Cl)cc2c1Sc1ccc(F)cc1` was run?
The EC50 was 1400 nM.

Which EC50 (MT4 [1]) does the source give for `CC(C)OC(=O)c1c(C=O)n(S(=O)(=O)c2ccccc2)c2ccccc12` here?
Its EC50 is greater than 54000 nM.

Which EC50 (MT4 [1]) does the source give for `CCOC(=O)C(=O)c1cc2ccccc2n1S(=O)(=O)c1cc(Cl)ccc1[N+](=O)[O-]` here?
Its EC50 is greater than 100000 nM.

How did the EC50 (MT4 [1]) turn out when `CCOC(=O)c1[nH]c2ccccc2c1Sc1cc(Cl)ccc1N` was run?
The EC50 was no less than 200000 nM.

How did the EC50 (MT4 [1]) turn out when `NC(=O)c1[nH]c2ccccc2c1Sc1cc(Cl)ccc1N` was run?
The EC50 was 9000 nM.

How did the EC50 (MT4 [1]) turn out when `CCOC(=O)c1[nH]c2ccc(Cl)cc2c1S(=O)(=O)c1ccccc1N` was run?
Its EC50 is greater than 200000 nM.

Which EC50 (MT4 [1]) does the source give for `NC(=O)c1[nH]c2ccccc2c1S(=O)(=O)c1ccccc1` here?
Its EC50 is 180 nM.

For `NNC(=O)c1[nH]c2ccc(Cl)cc2c1S(=O)(=O)c1ccc(F)cc1`, which EC50 (MT4 [1]) is on record?
The EC50 was 320 nM.

`CCOC(=O)c1[nH]c2ccc(Cl)cc2c1Sc1ccccc1N` was tested. Which EC50 (MT4 [1]) did it give?
The EC50 was 2300 nM.

With `Cc1ccc(S(=O)(=O)c2c(C(N)=O)[nH]c3ccc(Cl)cc23)c(C)c1` as the compound, how does the EC50 (MT4 [1]) read?
Its EC50 is 4 nM.

With `Cc1cc(C)cc(S(=O)(=O)c2c(C(N)=O)[nH]c3ccc(C(C)O)cc23)c1` (stereo not drawn) as the compound, how does the EC50 (MT4 [1]) read?
Its EC50 is 25 nM.

`NNC(=O)c1[nH]c2ccc(Cl)cc2c1Sc1ccc(Cl)cc1` was tested. Which EC50 (MT4 [1]) did it give?
Its EC50 is 10000 nM.

For `CCOC(=O)c1c(C=O)n(S(=O)(=O)c2ccccc2)c2ccc(Cl)cc12`, which EC50 (MT4 [1]) is on record?
Its EC50 is greater than 42000 nM.

How did the EC50 (MT4 [1]) turn out when `CC(C)(C)c1ccc(Sc2c(C(N)=O)[nH]c3ccc(Cl)cc23)cc1` was run?
Its EC50 is 8000 nM.

How did the EC50 (MT4 [1]) turn out when `Cc1ccccc1Sc1c(C(N)=O)[nH]c2ccc(Cl)cc12` was run?
Its EC50 is 300 nM.

How did the EC50 (MT4 [1]) turn out when `Cc1ccccc1S(=O)(=O)c1c(C(N)=O)[nH]c2ccc(Cl)cc12` was run?
The EC50 was 1 nM.

Which EC50 (MT4 [1]) does the source give for `CCOC(=O)c1[nH]c2ccc(Cl)cc2c1Sc1cc(Cl)ccc1N` here?
The EC50 was 2500 nM.

With `Cc1cc(C)cc(S(=O)(=O)c2c(C(N)=O)[nH]c3ccc(Cl)cc23)c1` as the compound, how does the EC50 (MT4 [1]) read?
The EC50 was 4 nM.

How did the EC50 (MT4 [1]) turn out when `Cc1cccc(S(=O)(=O)c2c(C(N)=O)[nH]c3ccc(Cl)cc23)c1` was run?
The EC50 was 1 nM.

For `NC(=O)c1[nH]c2ccc(Cl)cc2c1S(=O)(=O)c1ccc(F)cc1`, which EC50 (MT4 [1]) is on record?
Its EC50 is 14 nM.

Which EC50 (MT4 [1]) does the source give for `NC(=O)c1c(C=O)n(S(=O)(=O)c2ccccc2)c2ccccc12` here?
Its EC50 is greater than 32000 nM.

How did the EC50 (MT4 [1]) turn out when `NC(=O)c1[nH]c2ccc(Cl)cc2c1Sc1c(Cl)cccc1Cl` was run?
Its EC50 is 1200 nM.

For `CCOC(=O)c1[nH]c2ccccc2c1S(=O)(=O)c1cc(Cl)ccc1N`, which EC50 (MT4 [1]) is on record?
The EC50 was 2500 nM.
